Experimental data: publication PMC8988011 (The Journal of Biological Chemistry, 2022)
One block for each compound: values may come before it.

Columns and labels:
LATS1 = molecular target: T1, LATS1 (Homo sapiens, UniProt O95835); test: Kinase assay; format: biochemical
T1 sequence (O95835 589-1130 limits assumed): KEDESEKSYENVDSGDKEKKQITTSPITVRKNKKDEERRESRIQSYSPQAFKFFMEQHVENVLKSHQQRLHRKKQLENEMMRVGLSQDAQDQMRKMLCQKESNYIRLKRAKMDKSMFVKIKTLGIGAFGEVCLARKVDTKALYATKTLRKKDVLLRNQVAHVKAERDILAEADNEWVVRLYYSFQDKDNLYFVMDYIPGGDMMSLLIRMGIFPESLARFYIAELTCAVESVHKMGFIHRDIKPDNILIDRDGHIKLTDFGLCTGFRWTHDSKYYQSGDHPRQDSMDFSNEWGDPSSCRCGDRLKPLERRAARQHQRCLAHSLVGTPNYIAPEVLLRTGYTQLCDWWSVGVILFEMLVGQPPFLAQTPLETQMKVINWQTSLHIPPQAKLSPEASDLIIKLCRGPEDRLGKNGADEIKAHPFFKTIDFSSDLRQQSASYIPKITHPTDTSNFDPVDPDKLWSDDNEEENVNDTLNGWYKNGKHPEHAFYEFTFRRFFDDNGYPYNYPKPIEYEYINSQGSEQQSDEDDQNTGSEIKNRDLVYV
Outline: (§1)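 LATS1 and LATS2 activity was measured with a fluorescence kinase/ADP kit following the maker's protocol in 384-well format. IC50 came from dose-response inhibition curves at 400 μM ATP. Mode of inhibition was assessed from Lineweaver-Burk plots of reaction velocity at ATP 100 to 400 μM. Three independent experiments, means ± SD.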

LATS2 = molecular target: T2, LATS2 (Homo sapiens, UniProt Q9NRM7); test: Kinase assay; format: biochemical
T2 sequence (Q9NRM7 553-1088 limits assumed): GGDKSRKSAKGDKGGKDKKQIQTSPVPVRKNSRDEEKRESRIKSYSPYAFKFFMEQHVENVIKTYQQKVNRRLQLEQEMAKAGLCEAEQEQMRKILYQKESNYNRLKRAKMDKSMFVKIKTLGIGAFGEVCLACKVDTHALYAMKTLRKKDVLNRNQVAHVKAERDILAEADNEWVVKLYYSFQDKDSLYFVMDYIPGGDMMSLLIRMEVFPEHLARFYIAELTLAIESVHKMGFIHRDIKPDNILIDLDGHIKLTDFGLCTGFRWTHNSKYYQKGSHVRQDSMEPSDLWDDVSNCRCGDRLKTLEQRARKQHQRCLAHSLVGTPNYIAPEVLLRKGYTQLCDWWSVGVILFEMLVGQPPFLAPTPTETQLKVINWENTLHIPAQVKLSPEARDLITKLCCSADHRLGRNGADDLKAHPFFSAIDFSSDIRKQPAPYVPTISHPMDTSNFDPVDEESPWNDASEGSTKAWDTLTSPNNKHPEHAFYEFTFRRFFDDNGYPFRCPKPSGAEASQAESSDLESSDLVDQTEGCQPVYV
Outline: as §1

SGK2 = molecular target: T3, SGK2 (Homo sapiens, UniProt Q9HBY8); test: Kinase panel assay; format: biochemical
T3 sequence (Q9HBY8 1-367): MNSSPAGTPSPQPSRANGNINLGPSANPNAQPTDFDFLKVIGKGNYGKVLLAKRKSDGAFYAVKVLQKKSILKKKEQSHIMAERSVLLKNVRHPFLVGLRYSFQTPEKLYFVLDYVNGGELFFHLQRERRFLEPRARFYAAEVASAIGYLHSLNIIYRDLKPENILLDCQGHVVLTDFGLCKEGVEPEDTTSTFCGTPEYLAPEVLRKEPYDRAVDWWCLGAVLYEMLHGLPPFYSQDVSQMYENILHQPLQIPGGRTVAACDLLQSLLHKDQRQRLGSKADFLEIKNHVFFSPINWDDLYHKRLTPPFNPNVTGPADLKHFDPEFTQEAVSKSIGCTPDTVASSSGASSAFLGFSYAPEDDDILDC

SKOV3 cells [1] = test: Growth in 2D monolayer culture, ATP assay; format: cell-based, Human; conditions: 10 μM; Fig. 1D
Outline: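 SKOV3 monolayers were grown in medium without gellan gum on cell-attachable 96-well flat-bottom plates at 700 cells/well, 37 °C, 5% CO2, humidified. Cultures received 10 μM test compound or DMSO vehicle. Cell number was followed over time by ATP assay, and each day's value was normalized to day 0.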

MDCK cells = test: Cyst culture in Matrigel; format: cell-based, canine; conditions: 10 μM, 6 days
Outline: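 MDCK cells at 1.1 × 10^4 cells/ml in medium with 0.2% Matrigel GFR were plated onto a pre-set Matrigel GFR layer (15 min, 37 °C). Medium holding 10-fold concentrated test compound or DMSO was added, and plates were incubated for 6 days at 37 °C. Cysts (>30 μm diameter) were counted and sized by automated imaging. Three independent experiments, means ± SD, Student's t test.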

PKACα = PKACα (Homo sapiens, UniProt P17612); test: Kinase panel assay; format: biochemical
A431 cells = test: Hanging drop cell culture, ATP assay; format: cell-based, Human; conditions: 10 μM, 2 days
Outline: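 A431 cells at 50,000 cells/ml received 10 μM test compound or DMSO. They were then hung as 10 μl drops (15 per lid) over a PBS-filled dish and cultured 2 days at 37 °C. Pooled drops were assayed for cell number by ATP assay, as % of DMSO control. 11 independent experiments, means ± SD, Student's t test.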

p70S6K = p70S6K (Homo sapiens, UniProt P23443); test: Kinase panel assay; format: biochemical
SKOV3 cells [2] = test: Growth in gellan gum–containing medium; format: cell-based, Human; conditions: 10 μM, maximally effective concentration
Outline: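 SKOV3 cells were suspended in medium with 0.015% (w/v) gellan gum and seeded at 2000 cells/well in 96-well flat-bottom low-attachment plates, 37 °C, 5% CO2. A test compound concentration series or DMSO vehicle was applied for 4 days. Cell number was read by ATP assay and expressed as % of DMSO control.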

[3] = test system: mouse intestinal organoids; test: Organoid culture in Matrigel; format: cell-based; conditions: 10 μM, up to 9 days, vs vehicle
MSK1 = MSK1 (Homo sapiens, UniProt O75582); test: Kinase panel assay; format: biochemical
PKACβ = PKACβ (Homo sapiens, UniProt P22694); test: Kinase panel assay; format: biochemical
[4] = test system: LATS1-deleted or LATS2-deleted SKOV3 cells; test: Growth of LATS knockout cells in U-bottom low-attachment plates, ATP assay; format: cell-based, Human; conditions: 10 μM, 4 days
SGK3 = molecular target: T4, SGK3 (Homo sapiens, UniProt Q96BR1); test: Kinase panel assay; format: biochemical
T4 sequence (Q96BR1 1-496): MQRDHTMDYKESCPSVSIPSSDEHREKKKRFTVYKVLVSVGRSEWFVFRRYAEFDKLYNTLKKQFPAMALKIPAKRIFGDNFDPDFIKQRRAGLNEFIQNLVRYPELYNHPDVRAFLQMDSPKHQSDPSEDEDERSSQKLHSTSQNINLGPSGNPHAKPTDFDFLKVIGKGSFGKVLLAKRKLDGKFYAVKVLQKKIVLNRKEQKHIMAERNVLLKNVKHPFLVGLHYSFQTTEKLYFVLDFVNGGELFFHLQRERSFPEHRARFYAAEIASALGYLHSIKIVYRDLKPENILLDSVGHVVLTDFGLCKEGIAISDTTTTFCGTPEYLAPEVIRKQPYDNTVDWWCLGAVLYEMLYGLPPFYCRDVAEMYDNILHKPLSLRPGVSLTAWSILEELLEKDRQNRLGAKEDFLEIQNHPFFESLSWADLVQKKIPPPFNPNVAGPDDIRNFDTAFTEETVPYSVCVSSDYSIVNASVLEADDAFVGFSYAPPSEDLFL

SKOV3 cells [5] = test: Growth in U-bottom low-attachment plates; format: cell-based, Human; conditions: with GA-017, 4 days, Fig. 3J

p70S6K, sequence (P23443 whole entry): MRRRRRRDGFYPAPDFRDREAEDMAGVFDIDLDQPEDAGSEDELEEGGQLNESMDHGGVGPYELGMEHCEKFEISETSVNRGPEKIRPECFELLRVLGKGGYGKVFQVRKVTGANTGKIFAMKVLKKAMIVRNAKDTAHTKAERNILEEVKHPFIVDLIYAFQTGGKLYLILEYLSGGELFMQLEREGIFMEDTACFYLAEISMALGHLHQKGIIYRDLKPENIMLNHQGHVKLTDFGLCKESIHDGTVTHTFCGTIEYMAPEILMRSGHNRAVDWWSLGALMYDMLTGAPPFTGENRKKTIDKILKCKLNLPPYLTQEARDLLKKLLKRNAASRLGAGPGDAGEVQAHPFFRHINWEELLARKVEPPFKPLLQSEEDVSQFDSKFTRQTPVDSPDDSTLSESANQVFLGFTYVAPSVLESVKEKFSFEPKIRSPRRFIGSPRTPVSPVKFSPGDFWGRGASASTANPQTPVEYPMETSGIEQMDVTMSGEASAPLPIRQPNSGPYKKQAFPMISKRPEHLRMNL
MSK1, sequence (O75582 whole entry): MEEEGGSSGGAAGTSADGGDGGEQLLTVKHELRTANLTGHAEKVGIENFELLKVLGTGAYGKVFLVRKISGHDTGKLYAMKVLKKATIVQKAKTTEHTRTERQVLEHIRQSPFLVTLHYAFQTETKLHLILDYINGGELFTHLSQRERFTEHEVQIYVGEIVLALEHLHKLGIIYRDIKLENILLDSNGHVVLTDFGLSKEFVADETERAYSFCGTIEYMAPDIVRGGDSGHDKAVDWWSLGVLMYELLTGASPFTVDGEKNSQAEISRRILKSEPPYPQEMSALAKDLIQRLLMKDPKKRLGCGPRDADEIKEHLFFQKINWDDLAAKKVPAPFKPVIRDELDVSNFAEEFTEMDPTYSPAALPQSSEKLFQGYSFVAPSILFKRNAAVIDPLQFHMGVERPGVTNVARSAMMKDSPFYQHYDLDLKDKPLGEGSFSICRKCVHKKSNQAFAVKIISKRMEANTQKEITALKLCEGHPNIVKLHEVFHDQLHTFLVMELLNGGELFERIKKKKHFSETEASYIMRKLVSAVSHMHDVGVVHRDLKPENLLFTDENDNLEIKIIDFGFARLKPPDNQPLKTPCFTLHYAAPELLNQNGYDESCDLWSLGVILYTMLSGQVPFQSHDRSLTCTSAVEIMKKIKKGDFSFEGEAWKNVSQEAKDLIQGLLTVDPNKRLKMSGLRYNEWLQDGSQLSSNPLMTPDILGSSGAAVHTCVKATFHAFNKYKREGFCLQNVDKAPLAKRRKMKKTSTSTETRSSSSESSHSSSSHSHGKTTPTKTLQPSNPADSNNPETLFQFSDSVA

inhibition of LATS1 (LATS1; compared with GA-017, Fig. S7): comparable inhibition
inhibition of LATS2 (LATS2; compared with GA-017, Fig. S7): comparable inhibition
Compound: CC/C(=N\NC(=O)C(C)Nc1ccccc1)c1ccc(O)c(C)c1O (stereo not shown) [GA-002, (E)-N'-(1-(2,4-dihydroxy-3-methylphenyl)propylidene)-2-(phenylamino)propanehydrazide]

IC50 (SGK2): < 40 nM
IC50 (LATS1): 4.1 ± 0.79 nM
Ki (LATS1): 0.58 ± 0.11 nM
IC50 (PKACα): < 40 nM
IC50 (p70S6K): < 40 nM
IC50 (MSK1): < 40 nM
IC50 (LATS2): 3.92 ± 0.42 nM
Ki (LATS2): 0.25 ± 0.03 nM
IC50 (PKACβ): < 40 nM
IC50 (SGK3): < 40 nM
Compound: CC/C(=N\NC(=O)NCc1cccc(O)c1)c1ccc(O)c(C)c1O [GA-017, (E)-2-(1-(2,4-dihydroxy-3-methylphenyl)propylidene)-N-(3-hydroxybenzyl)hydrazine-1-carboxamide]
cell growth under 2D conditions (SKOV3 cells [1]): did not affect cell growth
number of cysts versus vehicle control (DMSO) (MDCK cells): 1.5 fold
growth of spheroids formed in hanging drops (A431 cells): promoted the growth of spheroids
increase in the number of SKOV3 cells (SKOV3 cells [2]): over 2 fold
ex vivo formation of intestinal organoids [3]: significantly enhanced the ex vivo formation of intestinal organoids
growth-promoting effect on LATS1- or LATS2-deleted cells [4]: did not exhibit a growth-promoting effect

Compound: Verteporfin
effect on the growth-promoting effect of GA-017 (SKOV3 cells [5]): abolished the growth-promoting effect of GA-017
